Test results: ChEMBL document CHEMBL1122127, “New anticancer agents: synthesis of 1,2-dihydropyrido[3,4-b]pyrazines (1-deaza-7,8-dihydropteridines)” (1982)
One block for each compound: values may come before it.

What was measured:
[1] = test system: L1210; experiment: Inhibitory concentration against proliferation of cultured lymphoid leukemia L1210 cells during 48 hrs.; type: functional; settings: Mus musculus, L1210, 48 h; read-out: ID50 (the source's name)
[2] = test system: L1210; experiment: Fraction of cell population of cultured lymphoid leukemia L1210 cells in mitosis at a dose of 0.01 uM after 12 hr; type: functional, Mus musculus
[3] = test system: L1210; experiment: Fraction of cell population of cultured lymphoid leukemia L1210 cells in mitosis at a dose of 0.3 uM after 12 hr; type: functional, Mus musculus
[4] = test system: Mus musculus; experiment: Increase in life span at the highest nontoxic dose against P-388 tumor cell […] at 25 mg/kg; type: functional; settings: P388
How it was run: (§1)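 Mice bearing lymphocytic leukemia P-388 (parental or drug-resistant sublines). The reported value is the increase in life span at the highest nontoxic dose tested.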

[5] = test system: L1210; experiment: Fraction of cell population of cultured lymphoid leukemia L1210 cells in mitosis at a dose of 0.3 uM after 24 hr; type: functional, Mus musculus
[6] = test system: Mus musculus; experiment: Increase in life span at the highest nontoxic dose against P-388 tumor cell after 1,5,9 day at 6.25 mg/kg; settings: P388
[7] = test system: Mus musculus; experiment: Increase in life span at the highest nontoxic dose against P-388 tumor cell after 1,5,9 day at 12.5 mg/kg; type: functional; settings: P388; how it was run: as §1
[8] = test system: Mus musculus; experiment: Increase in life span at the highest nontoxic dose against P-388 tumor cell […] at 200 mg/kg; type: functional; settings: P388; how it was run: as §1
[9] = test system: Mus musculus; experiment: Increase in life span at the highest nontoxic dose against P-388 tumor cell after 1-9 days at 25 mg/kg; type: functional; settings: P388; how it was run: as §1
[10] = test system: L1210; experiment: Fraction of cell population of cultured lymphoid leukemia L1210 cells in mitosis at a dose of 0.1 uM after 12 hr; type: functional, Mus musculus
[11] = test system: L1210; experiment: Fraction of cell population of cultured lymphoid leukemia L1210 cells in mitosis at a dose of 0.03 uM after 12 hr; type: functional, Mus musculus
[12] = test system: Mus musculus; experiment: Increase in life span at the highest nontoxic dose against P-388 tumor cell […] at 67 mg/kg; type: functional; settings: P388; how it was run: as §1
[13] = test system: Mus musculus; experiment: Increase in life span at the highest nontoxic dose against P-388 tumor cell […] was determined at 100 mg/kg; type: functional; settings: P388; how it was run: as §1
[14] = test system: Mus musculus; experiment: Increase in life span at the highest nontoxic dose against Vincristine-resistant line of P-388 tumor cell […] at 12 mg/kg; type: functional; settings: P388; how it was run: as §1
[15] = test system: Mus musculus; experiment: Increase in life span at the highest nontoxic dose against P-388 tumor cell after 1-5 days at 12 mg/kg; type: functional; settings: P388; how it was run: as §1
[16] = test system: Mus musculus; experiment: Increase in life span at the highest nontoxic dose against P-388 tumor cell […] at 100 mg/kg; type: functional; settings: P388; how it was run: as §1
[17] = test system: Mus musculus; experiment: Increase in life span at the highest nontoxic dose against P-388 tumor cell […] at 50 mg/kg; type: functional; settings: P388; how it was run: as §1
[18] = test system: Mus musculus; experiment: Increase in life span at the highest nontoxic dose against methotrexate resistant cell line of P-388 tumor cell […] at 25 mg/kg; type: functional; settings: P388; how it was run: as §1
[19] = test system: Mus musculus; experiment: Increase in life span at the highest nontoxic dose against P-388 tumor cell […] was determined at 25 mg/kg; type: functional; settings: P388; how it was run: as §1
[20] = test system: Mus musculus; experiment: Increase in life span at the highest nontoxic dose against P-388 tumor cell […] at 90 mg/kg; type: functional; settings: P388; how it was run: as §1
[21] = test system: Mus musculus; experiment: Increase in life span at the highest nontoxic dose against P-388 tumor cell after 1,5,9 day at 30 mg/kg; type: functional; settings: P388; how it was run: as §1

SMILES: CCOC(=O)Nc1cc2c(c(N)n1)N=C(c1ccc(-c3ccccc3)cc1)CN2
IC50 [1]: 6.1 nM
Mitotic index [2]: 0.65
Mitotic index [3]: 0.42
ILS at 25 mg/kg [4]: 36%

IC50 [1]: 44 nM
SMILES: CCOC(=O)Nc1cc2c(c(N)n1)N=C(c1ccc(Cl)cc1Cl)CN2

SMILES: CCOC(=O)Nc1cc2c(c(N)n1)N=C(c1ccc(Cl)cc1)CN2
Mitotic index [5]: 0.26
ILS at 6.25 mg/kg [6]: 38%
IC50 [1]: 52 nM
ILS at 12.5 mg/kg [7]: 37%
ILS at 200 mg/kg [8]: 38%

IC50 [1]: 23 nM
SMILES: CCOC(=O)Nc1cc2c(c(N)n1)N=C(c1ccc(N)cc1)CN2

IC50 [1]: < 1 nM
SMILES: CC[C@]1(O)C[C@H]2CN(CCc3c([nH]c4ccccc34)[C@@](C(=O)OC)(c3cc4c(cc3OC)N(C=O)[C@H]3[C@@](O)(C(=O)OC)[C@H](OC(C)=O)[C@]5(CC)C=CCN6CC[C@]43[C@@H]65)C2)C1 [VINCRISTINE]

IC50 [1]: 42 nM
SMILES: CCOC(=O)Nc1cc2c(c(N)n1)N=C(c1ccc(C)cc1C)CN2

IC50 [1]: 1.22 nM
SMILES: CCOC(=O)Nc1cc2c(c(N)n1)N=C(c1cccc(OC)c1)CN2

IC50 [1]: 18 nM
SMILES: CCOC(=O)Nc1cc2c(c(N)n1)N=C(c1ccc(Cl)c(Cl)c1)CN2

IC50 [1]: 138 nM
SMILES: CCOC(=O)Nc1cc2c(c(N)n1)N=C(c1ccc(C)c(C)c1)CN2

SMILES: CCOC(=O)Nc1cc2c(c(N)n1)N=C(CN(C)c1ccc(C(=O)OC)cc1)CN2
ILS at 25 mg/kg [9]: 30%
IC50 [1]: 58 nM
Mitotic index [3]: 0.61
Mitotic index [10]: 0.44

SMILES: CCOC(=O)Nc1cc2c(c(N)n1)N=C(CN(C)c1ccccc1)CN2
Mitotic index [11]: 0.77
ILS at 67 mg/kg [12]: 90%
Mitotic index [5]: 0.8
IC50 [1]: 8.4 nM
ILS at 100 mg/kg [13]: 114%

SMILES: CCOC(=O)Nc1cc2c(c(N)n1)N=C(c1ccccc1)CN2
IC50 [1]: 4.7 nM
ILS at 12 mg/kg [14]: 50%

IC50 [1]: 6.8 nM
SMILES: CCOC(=O)Nc1cc2c(c(N)n1)N=C(c1ccc(F)cc1)CN2

SMILES: CCOC(=O)Nc1cc2c(c(N)n1)N=C(c1ccc(C)cc1)CN2
IC50 [1]: 24 nM
ILS at 12 mg/kg [15]: 30%

IC50 [1]: 27 nM
SMILES: COC(=O)Nc1nc2cc(C(=O)c3cccs3)ccc2[nH]1 [NOCODAZOLE]

SMILES: CCOC(=O)Nc1cc2c(c(N)n1)N=C(c1ccc(OC)cc1)CN2
IC50 [1]: 4.1 nM
ILS at 25 mg/kg [4]: 50%

IC50 [1]: 78 nM
SMILES: CCOC(=O)Nc1cc2c(c(N)n1)N=C(c1cc(OC)c(OC)c(OC)c1)CN2

SMILES: CCOC(=O)Nc1cc2c(c(N)n1)N=C(CN(C)c1ccc(Cl)cc1)CN2
Mitotic index [11]: 0.71
ILS at 100 mg/kg [16]: 65%
IC50 [1]: 14.5 nM

SMILES: CCOC(=O)Nc1cc2c(c(N)n1)N=C(CN(C)c1ccc(OC)cc1)CN2
Mitotic index [11]: 0.64
ILS at 50 mg/kg [17]: 80%
IC50 [1]: 7.9 nM
ILS at 25 mg/kg [18]: 150%
Mitotic index [3]: 0.49
ILS at 25 mg/kg [19]: 133%

SMILES: CCOC(=O)Nc1cc2c(c(N)n1)N=C(c1ccc(C(F)(F)F)cc1)CN2
IC50 [1]: 150 nM
ILS at 90 mg/kg [20]: 0%
ILS at 30 mg/kg [21]: 0%
